Assay [1] deals with T1, Acetylcholinesterase (Homo sapiens, UniProt P22303). In words: In vitro inhibitory concentration against purified Acetylcholinesterase of human erythrocytes; value ranges from 224-1012.
Assay [2] concerns the target T2, Butyrylcholinesterase (Equus caballus, UniProt Q9N1N9). In words: In vitro inhibitory concentration against Butyrylcholinesterase of horse serum; value ranges from 0.25-0.40. An outline of the steps:
(§1)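 Ellman assay followed, with 200 µM butyrylthiocholine as substrate. Runs were in triplicate with four-point dose-response curves. IC50 and fiducial limits came from log concentration versus % inhibition.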

Assay [3] concerns the target T1, Acetylcholinesterase. As to the kind of experiment: In vitro inhibitory concentration against purified Acetylcholinesterase of human erythrocytes; value ranges from 11.9-128.
Assay [4] addresses T2, Butyrylcholinesterase. In words: In vitro inhibitory concentration against Butyrylcholinesterase of horse serum; value ranges from 0.8-3.2.
The target in assay [5] is T3, Amine oxidase [flavin-containing] B (Rattus norvegicus, UniProt P19643).
T3 sequence (P19643 whole entry): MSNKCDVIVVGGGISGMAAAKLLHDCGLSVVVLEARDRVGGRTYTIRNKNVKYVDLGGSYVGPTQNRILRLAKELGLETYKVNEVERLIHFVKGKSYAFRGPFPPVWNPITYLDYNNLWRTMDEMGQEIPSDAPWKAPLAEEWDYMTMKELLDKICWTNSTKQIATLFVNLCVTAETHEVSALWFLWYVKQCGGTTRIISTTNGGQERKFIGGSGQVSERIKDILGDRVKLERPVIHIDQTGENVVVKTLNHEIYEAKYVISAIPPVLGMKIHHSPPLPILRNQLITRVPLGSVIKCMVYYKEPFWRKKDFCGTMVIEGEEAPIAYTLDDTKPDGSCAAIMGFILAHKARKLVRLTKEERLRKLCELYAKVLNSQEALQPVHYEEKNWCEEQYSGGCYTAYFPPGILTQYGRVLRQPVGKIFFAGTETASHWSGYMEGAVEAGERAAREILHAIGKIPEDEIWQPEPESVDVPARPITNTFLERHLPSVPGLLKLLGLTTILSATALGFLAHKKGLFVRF
As to the kind of experiment: In vitro inhibitory concentration against Monoamine oxidase B of rat brain homogenates. The assay is classed as tissue-based.

The target in assay [6] is T4, Amine oxidase [flavin-containing] A (Rattus norvegicus, UniProt P21396).
T4 sequence (P21396 whole entry): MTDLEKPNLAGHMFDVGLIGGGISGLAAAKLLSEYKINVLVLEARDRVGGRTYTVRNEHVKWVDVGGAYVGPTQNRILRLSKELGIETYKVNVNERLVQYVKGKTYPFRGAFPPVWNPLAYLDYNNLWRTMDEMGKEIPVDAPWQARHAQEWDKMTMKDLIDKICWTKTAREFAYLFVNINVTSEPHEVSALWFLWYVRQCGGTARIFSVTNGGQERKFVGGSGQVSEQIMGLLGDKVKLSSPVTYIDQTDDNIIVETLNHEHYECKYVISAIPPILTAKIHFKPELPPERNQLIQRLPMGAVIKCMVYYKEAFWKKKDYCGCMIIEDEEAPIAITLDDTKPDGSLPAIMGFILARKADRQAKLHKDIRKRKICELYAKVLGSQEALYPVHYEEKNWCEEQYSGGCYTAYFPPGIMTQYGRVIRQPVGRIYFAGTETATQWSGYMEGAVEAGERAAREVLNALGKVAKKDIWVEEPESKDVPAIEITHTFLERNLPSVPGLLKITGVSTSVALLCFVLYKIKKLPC
As to the kind of experiment: In vitro inhibitory concentration against Monoamine oxidase A of rat brain homogenates; value ranges from 190-310. The assay is classed as tissue-based.

Assay [7] deals with T2, Butyrylcholinesterase. As to the kind of experiment: In vitro inhibitory concentration against Butyrylcholinesterase of horse serum; value ranges from 0.85-1.96. An outline of the steps:
as §1

For assay [8], the target named is T1, Acetylcholinesterase. As to the kind of experiment: In vitro inhibitory concentration against purified Acetylcholinesterase of human erythrocytes; value ranges from […]-[…].
In assay [9] the target is T2, Butyrylcholinesterase. In words: In vitro inhibitory concentration against Butyrylcholinesterase of horse serum; value ranges from 0.016-0.021. An outline of the steps:
as §1

Assay [10] has as its target T3, Amine oxidase [flavin-containing] B. As to the kind of experiment: In vitro inhibitory concentration against Monoamine oxidase B of rat brain homogenates; value ranges from 90-260.
The target in assay [11] is T4, Amine oxidase [flavin-containing] A. In words: In vitro inhibitory concentration against Monoamine oxidase A of rat brain homogenates; value ranges from 0.72-0.97. The assay is classed as tissue-based.
Assay [12] addresses T1, Acetylcholinesterase.
The target in assay [13] is T4, Amine oxidase [flavin-containing] A. In words: In vitro inhibitory concentration against Monoamine oxidase A of rat brain homogenates; value ranges from 290-920. The assay is classed as tissue-based.
In assay [14] the target is T1, Acetylcholinesterase. As to the kind of experiment: In vitro inhibitory concentration against purified Acetylcholinesterase of human erythrocytes; value ranges from 28.1-58.3.
Assay [15] addresses T1, Acetylcholinesterase. As to the kind of experiment: In vitro inhibitory concentration against purified Acetylcholinesterase of human erythrocytes.
Assay [16] concerns the target T1, Acetylcholinesterase. The source holds these as a separate data set.
In assay [17] the target is T2, Butyrylcholinesterase. In words: In vitro inhibitory concentration against Butyrylcholinesterase of horse serum; value ranges from 4.9-11.2. An outline of the steps:
as §1

Assay [18] addresses T1, Acetylcholinesterase. As to the kind of experiment: In vitro inhibitory concentration against purified Acetylcholinesterase of human erythrocytes; value ranges from 1.28-3.30.
Assay [19] addresses T2, Butyrylcholinesterase. As to the kind of experiment: In vitro inhibitory concentration against Butyrylcholinesterase of horse serum; value ranges from 0.99-1.91. An outline of the steps: as §1
The target in assay [20] is T1, Acetylcholinesterase. In words: In vitro inhibitory concentration against purified Acetylcholinesterase of human erythrocytes; value ranges from 0.008-0.012.
For assay [21], the target named is T2, Butyrylcholinesterase. As to the kind of experiment: In vitro inhibitory concentration against Butyrylcholinesterase of horse serum; value ranges from 0.009-0.024. An outline of the steps: as §1
Assay [22] has as its target T4, Amine oxidase [flavin-containing] A. As to the kind of experiment: In vitro inhibitory concentration against Monoamine oxidase A of rat brain homogenates; value ranges from 7.6-12.5. The assay is classed as tissue-based.
Assay [23] addresses T1, Acetylcholinesterase. As to the kind of experiment: In vitro inhibitory concentration against purified Acetylcholinesterase of human erythrocytes; value ranges from 5.5-45.9.
For assay [24], the target named is T3, Amine oxidase [flavin-containing] B. In words: In vitro inhibitory concentration against Monoamine oxidase B of rat brain homogenates; value ranges from 6-350.
In assay [25] the target is T4, Amine oxidase [flavin-containing] A. In words: In vitro inhibitory concentration against Monoamine oxidase A of rat brain homogenates; value ranges from 29-44. The assay is classed as tissue-based.
For assay [26], the target named is T1, Acetylcholinesterase. As to the kind of experiment: In vitro inhibitory concentration against purified Acetylcholinesterase of human erythrocytes; value ranges from 1.7-6.4.
The target in assay [27] is T2, Butyrylcholinesterase. As to the kind of experiment: In vitro inhibitory concentration against Butyrylcholinesterase of horse serum; value ranges from 2.1-4.1. An outline of the steps: as §1
Assay [28] in a line: Bimolecular rate constant for carbamoylation of ACHE. The assay is classed as ADME. An outline of the steps: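 Human erythrocyte AChE preincubated with inhibitor at 37 °C in 0.1 M phosphate buffer, pH 7.4, under Ellman conditions with 200 µM […]. Pseudo-first-order rate constants (k_obs) for progressive inhibition were obtained at 4-5 inhibitor concentrations. The apparent bimolecular carbamylation constant k_i was calculated from these.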

T2 sequence (Q9N1N9 whole entry): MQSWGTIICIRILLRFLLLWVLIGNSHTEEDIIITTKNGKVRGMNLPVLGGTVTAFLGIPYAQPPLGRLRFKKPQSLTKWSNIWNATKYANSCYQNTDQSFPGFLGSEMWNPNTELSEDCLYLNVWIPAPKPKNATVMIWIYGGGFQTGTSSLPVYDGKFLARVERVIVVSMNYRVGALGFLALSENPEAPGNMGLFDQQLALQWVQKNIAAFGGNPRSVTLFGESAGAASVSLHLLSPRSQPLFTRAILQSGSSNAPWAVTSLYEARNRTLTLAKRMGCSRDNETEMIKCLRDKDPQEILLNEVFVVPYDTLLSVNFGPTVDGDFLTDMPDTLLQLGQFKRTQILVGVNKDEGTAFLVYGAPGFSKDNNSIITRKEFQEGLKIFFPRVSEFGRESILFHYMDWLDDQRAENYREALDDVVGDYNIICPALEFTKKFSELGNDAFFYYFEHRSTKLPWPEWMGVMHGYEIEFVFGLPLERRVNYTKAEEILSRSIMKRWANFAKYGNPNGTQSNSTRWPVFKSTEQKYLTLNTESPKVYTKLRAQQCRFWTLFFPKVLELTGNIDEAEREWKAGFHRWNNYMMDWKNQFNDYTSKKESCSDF
T1 sequence (P22303 whole entry): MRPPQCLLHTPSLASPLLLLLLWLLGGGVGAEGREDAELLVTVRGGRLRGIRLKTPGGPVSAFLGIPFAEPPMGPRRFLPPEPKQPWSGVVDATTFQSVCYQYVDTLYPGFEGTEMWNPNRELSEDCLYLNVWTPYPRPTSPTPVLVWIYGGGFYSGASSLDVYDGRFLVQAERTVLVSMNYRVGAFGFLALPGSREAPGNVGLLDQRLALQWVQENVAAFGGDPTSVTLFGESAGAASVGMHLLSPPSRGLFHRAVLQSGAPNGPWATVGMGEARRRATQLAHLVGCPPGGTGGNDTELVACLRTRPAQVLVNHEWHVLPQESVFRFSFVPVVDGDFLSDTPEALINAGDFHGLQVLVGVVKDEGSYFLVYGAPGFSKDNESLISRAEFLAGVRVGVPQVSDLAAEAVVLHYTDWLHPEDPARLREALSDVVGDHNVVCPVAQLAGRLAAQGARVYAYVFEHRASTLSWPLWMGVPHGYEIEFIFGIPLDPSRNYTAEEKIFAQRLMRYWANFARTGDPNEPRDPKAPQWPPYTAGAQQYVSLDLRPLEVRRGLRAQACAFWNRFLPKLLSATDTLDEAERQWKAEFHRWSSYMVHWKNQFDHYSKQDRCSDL

Consider `C#CCNC1CCc2cccc(OC(=O)N(C)CC)c21` (centres undefined), for which the figures for the IC50 against Acetylcholinesterase [1] and against Butyrylcholinesterase [2] were 525 µM and 0.31 µM, respectively.
Turning to `C#CCNC1CCc2ccc(OC(=O)N(C)CC)cc21` (centres undefined), the IC50 (as a rule, the point on the concentration scale where inhibition reaches its midpoint) against Acetylcholinesterase [3] was 47 µM; on Butyrylcholinesterase [4] it was 1.5 µM; in assay [5], greater than 1000 µM; in [6] it was 250 µM.
`CNC1CCc2ccc(OC(=O)N(C)C)cc21` (centres undefined): the IC50 was 0.95 µM at Butyrylcholinesterase [7] and 1.07 µM against Acetylcholinesterase [8].
For the compound `C#CCNC1CCc2c(OC(=O)N(C)CC)cccc21` (centres undefined), the IC50 at Butyrylcholinesterase [9] is 0.019 µM; in assay [10], 150 µM; in assay [11], 0.83 µM; against Acetylcholinesterase [12], 2.15 µM.
Turning to `CCNC1CCc2ccc(OC(=O)N(C)C)cc21` (centres undefined), the IC50 in [13] amounted to 500 µM; against Acetylcholinesterase [8], 24.5 µM.
Regarding `CCN(C)C(=O)Oc1ccc2c(c1)C(NC)CC2` (centres undefined), half-maximal inhibition against Acetylcholinesterase [14] (IC50) required 38.6 µM.
`C#CCN(C)C1CCc2ccc(OC(=O)N(C)CCC)cc21` (centres undefined): the IC50 against Acetylcholinesterase [15] was greater than 1000 µM.
Regarding `C#CCNC1CCc2ccc(OC(=O)N(C)c3ccc(OC)cc3)cc21` (centres undefined), the results for the half-inhibitory concentration (IC50) against Acetylcholinesterase [16] and against Butyrylcholinesterase [17] were 0.86 µM and 6.4 µM, respectively.
Turning to `C#CCNC1CCc2ccc(OC(=O)NCC)cc21` (centres undefined), on Acetylcholinesterase [8], it took 13.7 µM to reach half-maximal inhibition (IC50).
For `C#CCNC1CCc2ccc(OC(=O)N(C)Cc3ccccc3)cc21` (centres undefined), the IC50 at Acetylcholinesterase [18] came to 1.78 µM; against Butyrylcholinesterase [19], 1.26 µM.
Regarding `C#CCN(C)C1CCc2ccc(OC(=O)N(C)CC)cc21` (centres undefined), the IC50 against Acetylcholinesterase [15] was greater than 1300 µM.
`C#CCNC1CCc2ccc(OC(=O)N(CC)C3CCCCC3)cc21` (centres undefined) registered an IC50 against Acetylcholinesterase [8] of 17.9 µM.
In the case of `CN(C)C(=O)Oc1cccc2c1CCC2N` (centres undefined), the IC50 against Acetylcholinesterase [20] was 0.009 µM; at Butyrylcholinesterase [21] it was 0.014 µM; in [5], greater than 1000 µM; in [22] it was 9.8 µM.
As for `C#CCN(C)C1CCc2ccc(OC(=O)N(C)C)cc21` (centres undefined), the results for the IC50 (against Acetylcholinesterase [23]; in assay [24]; in assay [25]) were 12.9 µM, 47 µM and 36 µM, respectively.
Take `C#CCNC1CCc2cccc(OC(=O)N(C)C)c21` (centres undefined): the IC50 worked out at 2.5 µM at Acetylcholinesterase [26] and 2.8 µM on Butyrylcholinesterase [27].
For `CNC1CCc2cccc(OC(=O)N(C)C)c21` (centres undefined), the IC50 against Acetylcholinesterase [8] came out at 0.51 µM.
`CCN(C)C(=O)Oc1cccc([C@H](C)N(C)C)c1` [RIVASTIGMINE]: in [28], the “Bimolecular carbamoylation rate constant (ki)” value amounted to 23.87 M⁻¹ s⁻¹.
